Measurements: ChEMBL document CHEMBL1133652, “Selective protection and functionalization of morphine: synthesis and opioid receptor binding properties of 3-amino-3-desoxymorphine derivatives” (J Med Chem, 2000)

How the values were obtained:
[1] = Inhibition of adenylyl cyclase activity in membranes of the human SH-SY5Y neuroblastoma cell line.; format: functional, cell-based; design: concentration or dose not given beside the values; details: concentration not given here
How it was run: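 SH-SY5Y membranes (50 µg protein) incubated 15 min at 30 °C with compound at 10 µM final. The mix held 20 mM HEPES pH 7.4, creatine phosphokinase/phosphocreatine, 1 mM phenanthroline, 60 µM IBMX, 0.1 mM GTP and 0.1 mM ATP. Stopped with perchloric acid and neutralized. cAMP measured by [3H]cAMP kit. Reported as % inhibition of basal activity, duplicate, repeated at least three times.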

Mu-type opioid receptor [2] = target: T1, Mu-type opioid receptor (Cavia porcellus, UniProt P97266); assay: (§1) Binding affinity to displace radioligand [3H]DAMGO on Opioid receptor mu 1 in guinea pig membranes.; format: cell membranes
[3] = target: Kappa-type opioid receptor (Cavia porcellus, UniProt P41144); assay: Binding affinity to displace radioligand [3H]U-69593 on Opioid receptor kappa 1 in guinea pig membranes.; format: cell membranes
[4] = Binding affinity to displace radioligand [3H]naltrindole on Opioid receptor delta 1 in guinea pig membranes.
Mu-type opioid receptor [5] = target: T1, Mu-type opioid receptor; assay: as §1; format: cell membranes; remark: listed apart in the source
How it was run: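 Guinea pig brain membranes (500 µg protein) incubated with 12 concentrations of compound and 0.25 nM [3H]DAMGO in 50 mM Tris-HCl pH 7.5, 25 °C, 60 min. Nonspecific binding with 10 µM naloxone. Filtration, washes in cold Tris, scintillation counting. IC50 by log-probit least-squares fit, converted to Ki (Cheng-Prusoff). At least three experiments in triplicate, mean ± SE.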

Kappa-type opioid receptor, sequence (P41144 whole entry): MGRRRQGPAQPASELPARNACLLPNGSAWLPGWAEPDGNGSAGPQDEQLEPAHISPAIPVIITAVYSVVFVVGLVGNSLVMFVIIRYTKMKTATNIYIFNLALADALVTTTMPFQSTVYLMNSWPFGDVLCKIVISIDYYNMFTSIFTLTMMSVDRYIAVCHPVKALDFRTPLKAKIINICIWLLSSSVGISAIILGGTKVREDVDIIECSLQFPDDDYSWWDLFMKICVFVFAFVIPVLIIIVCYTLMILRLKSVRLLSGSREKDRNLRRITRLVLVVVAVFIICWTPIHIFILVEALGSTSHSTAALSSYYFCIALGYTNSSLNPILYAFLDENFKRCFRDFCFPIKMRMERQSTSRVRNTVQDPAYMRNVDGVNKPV
T1 sequence (P97266 whole entry): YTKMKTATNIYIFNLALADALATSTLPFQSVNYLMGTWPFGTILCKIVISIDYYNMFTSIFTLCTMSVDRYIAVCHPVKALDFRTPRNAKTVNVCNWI

SMILES	inhibition [1] [%]	Ki (Mu-type opioid receptor [2]) [nM]	Ki [3] [nM]	Ki [4] [nM]	Ki (Mu-type opioid receptor [5]) [nM]
CN1CC[C@]23c4c5ccc(Nc6ccccc6)c4O[C@H]2[C@@H](O)C=C[C@H]3[C@H]1C5	44	59	240		
CN1CC[C@]23c4c5ccc(NCc6ccccc6)c4O[C@H]2[C@@H](O)C=C[C@H]3[C@H]1C5	17	33	3400		
C[C@H]1[C@H]2Cc3ccc(N)cc3[C@@]1(C)CCN2CC1CC1		1.8	1.2		
C[C@H]1[C@H]2Cc3ccc(Nc4ccccc4)cc3[C@@]1(C)CCN2CC1CC1				5.2	
CN(C)c1ccc2c3c1O[C@H]1[C@@H](O)C=C[C@H]4[C@@H](C2)N(C)CC[C@@]341	13	240	290		
C[C@@H](NC(=O)[C@@H](N)Cc1ccc(O)cc1)C(=O)NCC(=O)N(C)[C@@H](Cc1ccccc1)C(=O)NCCO	58				
CN1CC[C@]23c4c5ccc(N)c4O[C@H]2[C@@H](O)C=C[C@H]3[C@H]1C5	26		740		53
CNc1ccc2c3c1O[C@H]1[C@@H](O)C=C[C@H]4[C@@H](C2)N(C)CC[C@@]341	29	63	2800		
